Activity calls are given as the source filed them. The rule behind the calls is not given here.
Key:
[1] = Cytotoxicity against human NCI60 cells assessed as cellular growth at 10 uM after 48 hrs by SRB assay relative to untreated control; type: functional
Summary of the method: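 NCI-60 panel lines grown in RPMI 1640 with 5% FBS and 2 mM L-glutamine. Plated at 5000–40,000 cells/well and preincubated 24 h at 37 °C, 5% CO₂, with time-zero plates fixed in TCA. Compounds, dissolved in DMSO and diluted in medium, were applied for 48 h. Cells were TCA-fixed (10% final for adherent, 16% for suspension) and stained with 0.4% SRB in 1% acetic acid. Dye was solubilised in 10 mM Tris base and read at 515 nm; growth was expressed as a percentage of untreated control.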

[2] = tested on: OVCAR-8; assay: Cytotoxicity against human OVCAR8 cells at 10^-6 M after 72 hrs by MTS assay; type: functional; conditions: OVCAR-8, 72 h, read-out: GI
Summary of the method: (§1)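 Preliminary screen at 10^-5 and 10^-6 M. Cells were grown in RPMI with 10% fetal calf serum plus penicillin, streptomycin and fungizone under 5% CO₂, plated in 96-well plates, and dosed 24 h later from DMSO stocks (1% DMSO final, same in controls). After 72 h, MTS was added for 3 h at 37 °C and absorbance read at 490 nm. Inhibition was calculated as (1 − OD treated/OD control) × 100, in triplicate.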

[3] = tested on: PC-3; assay: Cytotoxicity against human PC3 cells at 10^-6 M after 72 hrs by MTS assay; type: functional; conditions: PC-3, 72 h, read-out: GI; summary of the method: as §1
[4] = tested on: A549; assay: Cytotoxicity against human A549 cells at 10^-5 M after 72 hrs by MTS assay; type: functional; conditions: A549, 72 h, read-out: GI
Summary of the method: (§2)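 Cells grown in RPMI with 10% fetal calf serum, penicillin, streptomycin and fungizone under 5% CO₂. Plated in 96-well plates and dosed 24 h later with compound in DMSO (1% final DMSO; controls got DMSO alone). After 72 h, MTS was added for 3 h at 37 °C and A490 read. Inhibition = (1 − OD treated/OD control) × 100, in triplicate.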

[5] = tested on: HT-29; assay: Cytotoxicity against human HT-29 cells at 10^-5 M after 72 hrs by MTS assay; type: functional; conditions: HT-29, 72 h, read-out: GI; summary of the method: as §2
[6] = tested on: PC-3; assay: Cytotoxicity against human PC3 cells at 10^-5 M after 72 hrs by MTS assay; type: functional; conditions: PC-3, 72 h, read-out: GI; summary of the method: as §1
[7] = tested on: HL-60; assay: Cytotoxicity against human HL60 cells at 10^-6 M after 72 hrs by MTS assay; type: functional; conditions: HL-60, 72 h, read-out: GI; summary of the method: as §2
[8] = tested on: HL-60; assay: Cytotoxicity against human HL60 cells at 10^-5 M after 72 hrs by MTS assay; type: functional; conditions: HL-60, 72 h, read-out: GI; summary of the method: as §2
[9] = tested on: MIA PaCa-2; assay: Cytotoxicity against human MIAPaCa2 cells at 10^-6 M after 72 hrs by MTS assay; type: functional; conditions: MIA PaCa-2, 72 h, read-out: GI
[10] = species on record: Ovis aries; assay: Inhibition of sheep brain tubulin polymerization at 10 uM
Summary of the method: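 Microtubule protein from sheep brain, purified by two assembly/disassembly cycles (37 °C/0 °C), in 100 mM MES pH 6.6, 1 mM EGTA, 0.5 mM MgCl₂. Compounds in DMSO were tested at a single concentration, with incubation at 37 °C for 10 min and then 0 °C for 5 min before measuring assembly rate, following a modified Guénard protocol.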

[11] = tested on: SK-OV-3; assay: Cytotoxicity against human SKOV3 cells at 10^-5 M after 72 hrs by MTS assay; type: functional; conditions: SK-OV-3, 72 h, read-out: GI; summary of the method: as §1
[12] = tested on: HCT-15; assay: Cytotoxicity against human HCT15 cells at 10^-6 M after 72 hrs by MTS assay; type: functional; conditions: HCT-15, 72 h, read-out: GI; summary of the method: as §2
[13] = tested on: MIA PaCa-2; assay: Cytotoxicity against human MIAPaCa2 cells at 10^-5 M after 72 hrs by MTS assay; type: functional; conditions: MIA PaCa-2, 72 h, read-out: GI
[14] = tested on: SF-268; assay: Cytotoxicity against human SF268 cells at 10^-5 M after 72 hrs by MTS assay; type: functional; conditions: SF-268, 72 h, read-out: GI; summary of the method: as §1
[15] = tested on: K562; assay: Cytotoxicity against human K562 cells at 10^-5 M after 72 hrs by MTS assay; type: functional; conditions: K562, 72 h, read-out: GI; summary of the method: as §2
[16] = Cytotoxicity against human MDA231 cells at 10^-5 M after 72 hrs by MTS assay; type: functional; conditions: MDA-MB-231, 72 h, read-out: GI; summary of the method: as §1
[17] = tested on: MCF7; assay: Cytotoxicity against human MCF7 cells at 10^-6 M after 72 hrs by MTS assay; type: functional; conditions: MCF7, 72 h, read-out: GI
[18] = Cytotoxicity against human HL60R cells at 10^-6 M after 72 hrs by MTS assay; type: functional; conditions: read-out: GI; summary of the method: as §2
[19] = tested on: HCT-116; assay: Cytotoxicity against human HCT116 cells at 10^-6 M after 72 hrs by MTS assay; type: functional; conditions: HCT-116, 72 h, read-out: GI; summary of the method: as §2
[20] = tested on: HT-29; assay: Cytotoxicity against human HT-29 cells at 10^-6 M after 72 hrs by MTS assay; type: functional; conditions: HT-29, 72 h, read-out: GI; summary of the method: as §2
[21] = Cytotoxicity against human MDA231 cells at 10^-6 M after 72 hrs by MTS assay; type: functional; conditions: MDA-MB-231, 72 h, read-out: GI; summary of the method: as §1
[22] = tested on: SF-268; assay: Cytotoxicity against human SF268 cells at 10^-6 M after 72 hrs by MTS assay; type: functional; conditions: SF-268, 72 h, read-out: GI; summary of the method: as §1
[23] = tested on: OVCAR-8; assay: Cytotoxicity against human OVCAR8 cells at 10^-5 M after 72 hrs by MTS assay; type: functional; conditions: OVCAR-8, 72 h, read-out: GI; summary of the method: as §1
[24] = tested on: K562; assay: Cytotoxicity against human K562 cells at 10^-6 M after 72 hrs by MTS assay; type: functional; conditions: K562, 72 h, read-out: GI; summary of the method: as §2
[25] = Cytotoxicity against human HL60R cells at 10^-5 M after 72 hrs by MTS assay; type: functional, HL-60; conditions: read-out: GI; summary of the method: as §2
[26] = tested on: HCT-15; assay: Cytotoxicity against human HCT15 cells at 10^-5 M after 72 hrs by MTS assay; type: functional; conditions: HCT-15, 72 h, read-out: GI; summary of the method: as §2
[27] = tested on: A549; assay: Cytotoxicity against human A549 cells at 10^-6 M after 72 hrs by MTS assay; type: functional; conditions: A549, 72 h, read-out: GI; summary of the method: as §2
[28] = tested on: SK-OV-3; assay: Cytotoxicity against human SKOV3 cells at 10^-6 M after 72 hrs by MTS assay; type: functional; conditions: SK-OV-3, 72 h, read-out: GI; summary of the method: as §1
[29] = tested on: HCT-116; assay: Cytotoxicity against human HCT116 cells at 10^-5 M after 72 hrs by MTS assay; type: functional; conditions: HCT-116, 72 h, read-out: GI; summary of the method: as §2
[30] = tested on: MCF7; assay: Cytotoxicity against human MCF7 cells at 10^-5 M after 72 hrs by MTS assay; type: functional; conditions: MCF7, 72 h, read-out: GI

| tubulin polymerization inhibition call (active/not active) [10] | Structure (SMILES) | Activity [1] [%] | inhibition of growth at 1 µM [2] [%] | inhibition of growth at 1 µM [3] [%] | inhibition of growth at 10 µM [4] [%] | inhibition of growth at 10 µM [5] [%] | inhibition of growth at 10 µM [6] [%] | inhibition of growth at 1 µM [7] [%] | inhibition of growth at 10 µM [8] [%] | inhibition of growth at 1 µM [9] [%] | inhibition of growth at 10 µM [11] [%] | inhibition of growth at 1 µM [12] [%] | inhibition of growth at 10 µM [13] [%] | inhibition of growth at 10 µM [14] [%] | inhibition of growth at 10 µM [15] [%] | inhibition of growth at 10 µM [16] [%] | inhibition of growth at 1 µM [17] [%] | inhibition of growth at 1 µM [18] [%] | inhibition of growth at 1 µM [19] [%] | inhibition of growth at 1 µM [20] [%] | other results |
| --- | --- | --- | --- | --- | --- | --- | --- | --- | --- | --- | --- | --- | --- | --- | --- | --- | --- | --- | --- | --- | --- |
| – | COc1cc(/C(=C2\O[C@@H]([C@H](O)CO)[C@H]3OC(C)(C)O[C@@H]23)c2ccc3ccccc3c2)cc(OC)c1OC | 96 | – | – | – | – | – | – | – | – | – | – | – | – | – | – | – | – | – | – | – |
| inactive | COc1cc(C(=C(COC(C)=O)COC(C)=O)c2ccc3c(c2)OCO3)cc(OC)c1OC | – | 0 | 3 | 12 | 0 | 13 | 17 | 30 | 0 | 7 | 9 | 0 | 20 | 26 | 17 | 0 | 9 | 0 | 0 | inhibition of growth at 1 µM [21]: 0%; inhibition of growth at 1 µM [22]: 24%; inhibition of growth at 10 µM [23]: 0%; inhibition of growth at 1 µM [24]: 5%; inhibition of growth at 10 µM [25]: 24%; inhibition of growth at 10 µM [26]: 22%; inhibition of growth at 1 µM [27]: 0%; inhibition of growth at 1 µM [28]: 3%; inhibition of growth at 10 µM [29]: 0%; inhibition of growth at 10 µM [30]: 11% |
| – | COc1cc(/C(=C2\O[C@@H]([C@H]3COC(C)(C)O3)[C@H]3OC(C)(C)O[C@@H]23)c2cccc(N)c2)cc(OC)c1OC | 102 | – | – | – | – | – | – | – | – | – | – | – | – | – | – | – | – | – | – | – |
| – | COc1cc(/C(=C2\O[C@@H]([C@H](O)CO)[C@H]3OC(C)(C)O[C@@H]23)c2ccc3c(c2)OCO3)cc(OC)c1OC | 106 | – | – | – | – | – | – | – | – | – | – | – | – | – | – | – | – | – | – | – |
| inactive | COc1ccc(C(=C(COC(C)=O)COC(C)=O)c2cc(OC)c(OC)c(OC)c2)cc1O[Si](C)(C)C(C)(C)C | – | – | – | – | – | – | – | – | – | – | – | – | – | – | – | – | – | – | – | – |
| inactive | COc1cc(C(=C(COC(C)=O)COC(C)=O)c2ccc3ccccc3c2)cc(OC)c1OC | – | 0 | 18 | 45 | 22 | 62 | 11 | 82 | 4 | 46 | 8 | 15 | 81 | 83 | 74 | 10 | 19 | 0 | 0 | inhibition of growth at 1 µM [21]: 0%; inhibition of growth at 1 µM [22]: 17%; inhibition of growth at 10 µM [23]: 6%; inhibition of growth at 1 µM [24]: 12%; inhibition of growth at 10 µM [25]: 41%; inhibition of growth at 10 µM [26]: 65%; inhibition of growth at 1 µM [27]: 3%; inhibition of growth at 1 µM [28]: 12%; inhibition of growth at 10 µM [29]: 20%; inhibition of growth at 10 µM [30]: 17% |
| – | COc1cc(/C(=C2/O[C@@H]([C@H](O)CO)[C@H]3OC(C)(C)O[C@@H]23)c2cccc([N+](=O)[O-])c2)cc(OC)c1OC | – | 0 | 1 | 14 | 4 | 23 | 11 | 10 | 0 | 16 | 10 | 0 | 26 | 18 | 0 | 4 | 6 | 0 | 4 | inhibition of growth at 1 µM [21]: 0%; inhibition of growth at 1 µM [22]: 17%; inhibition of growth at 10 µM [23]: 0%; inhibition of growth at 1 µM [24]: 0%; inhibition of growth at 10 µM [25]: 11%; inhibition of growth at 10 µM [26]: 6%; inhibition of growth at 1 µM [27]: 8%; inhibition of growth at 1 µM [28]: 10%; inhibition of growth at 10 µM [29]: 0%; inhibition of growth at 10 µM [30]: 14% |
